# Sampled rows, rich in hits. Any-hit rate of the full collection: about 3.4%.
# UCH37 DUB inh: inhibitors of human UCH37 deubiquitinase, primary screen, biochemical, Ub-AMC cleavage, fluorescence. Ubiquitin carboxyl-terminal hydrolase isozyme L5 (Homo sapiens), Q9Y5K5. purified proteasome/UCH37. inhibition, % (no concentration beside the values). actives 0.33% (n = 330,000). AID 588478, 2011;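 active means mean inhibition over replicate wells above about 20%, limit read from the data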;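 further: 0% = compound-free wells with enzyme and 100% = wells lacking proteasome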
#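 Test system – human UCH37 enzyme supplied as purified proteasome complex · Incubation – 30 min preincubation with enzyme, 25 min cleavage at room temperature · Detection – AMC fluorescence from Ub-AMC cleavage, excitation 355 nm, emission 460 nm · Benchmarks – no-proteasome wells (full inhibition) and compound-free wells (no inhibition)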
# PolyA inhibitor: polyadenylation inhibitors in yeast reporter cells, primary screen, luminescence, S. cerevisiae; S. cerevisiae SKY197-pL101 polyadenylation reporter, beta-gal luminescence; efflux-impaired pdr1/pdr3 knockout yeast; score 100 = 6 SD above DMSO; activity score, % at 12 µM; actives 0.02% (n = 300,000);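 active means lowest replicate activity score at least 50, where 100 means six control SD above control mean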;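 further: yeast exposed to compound for 9 h at 30 °C; higher score means more reporter readthrough which indicates perturbed polyadenylation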
# APOBEC3G inh: APOBEC3G DNA deaminase inhibitors, primary screen, biochemical, fluorescence, single-stranded DNA substrate, uHTS; DNA dC->dU-editing enzyme APOBEC-3G (Homo sapiens), Q9HC16; recombinant A3G, ssDNA deamination FAM/TAMRA fluorescence; inhibition, % at 20 µM; actives 0.28% (n = 330,000); AID 493012, 2011;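 active means inhibition of at least 40% at 20 µM, with no more than 30% in the related APOBEC3A deaminase screen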;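 further: plate controls were DMSO wells with A3G for no effect and wells lacking A3G enzyme for full effect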
# AHR act: AHR activators, primary screen, cell-based, luminescence, luciferase reporter, human | activation, % at 5 µM | AID 2796, 2010 | Aryl hydrocarbon receptor (Homo sapiens), P35869 | actives 2.5% (n = 320,000) | AHR-responsive luciferase reporter cells; in the data active means activation above about 47%;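 further: 0% = vehicle wells and 100% = reference agonist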
# APOBEC3A inh: APOBEC3A ssDNA deaminase inhibitors, primary screen, selectivity assay for APOBEC3G inhibitor project, biochemical, FAM/TAMRA oligo cleavage fluorescence; DNA dC->dU-editing enzyme APOBEC-3A (Homo sapiens), P31941; recombinant A3A, FAM/TAMRA ssDNA deamination fluorescence; inhibition, % at 20 µM; actives 0.41% (n = 330,000); AID 493011, 2011;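 active means at least 40% inhibition at 20 µM here, with at most 30% in a related deaminase screen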;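 further: plate controls were A3A with DMSO for no effect and wells lacking A3A enzyme for full effect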
# Target sequence (P31941 whole entry, looked up): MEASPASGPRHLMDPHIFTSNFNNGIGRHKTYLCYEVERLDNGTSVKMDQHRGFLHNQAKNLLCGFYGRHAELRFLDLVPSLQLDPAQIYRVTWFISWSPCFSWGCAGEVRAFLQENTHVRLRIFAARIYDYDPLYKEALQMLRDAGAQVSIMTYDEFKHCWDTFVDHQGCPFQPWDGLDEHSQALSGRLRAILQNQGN
# Arr AP2 block: inhibitors of beta-arrestin/AP2 binding, primary screen, biochemical, GPCR trafficking, flow cytometry; FITC-arrestin peptide / GST-AP2 beads; AP2 beta2 appendage carries R879A mutation; beta-arrestin 1 C-terminal peptide binding to AP2 beta2-adaptin appendage (human); inhibition, % at 10 µM; actives 0.31% (n = 340,000); AID 504490, 2011;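 active means inhibition above a set limit, near 3 SD of compounds lacking own fluorescence, cut at about 54% in these data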;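 further: plate controls were DMSO wells for no effect and 5 µM unlabelled arrestin peptide for full effect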
#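 System: GST-AP2 R879A glutathione beads | Also added: FITC-arrestin peptide, 50 nM | Times: 12 min plus 1 h, RT | Signal: Bead flow cytometry, FITC channel | Buffer or medium: PBS with 0.05% Tween 20 and 0.1% BSA | Read-out basis: Percent drop in bead-associated FITC signal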
# * marks the source's active call; other numbers are inactive results; nt = not tested or not shown.
SMILES,UCH37 DUB inh,PolyA inhibitor,APOBEC3G inh,AHR act,APOBEC3A inh,Arr AP2 block
CC(=NNC(=O)c1ccc(C)s1)c1cccc(NC(=O)COc2ccc(Cl)cc2C)c1,-6,nt,nt,nt,nt,nt
CC1(C)CC(=O)C(C=Nn2c(C(F)(F)F)nc3ccccc3c2=O)=C(O)C1,2,nt,nt,nt,nt,nt
COc1cccc(NC(=O)C(=O)NN=Cc2ccc3c(c2)OCO3)c1,5,nt,nt,nt,nt,nt
COc1ccc(C=c2sc3n(c2=O)NC2(c4ccccc4)N(C)C(=O)N(C)C2(c2ccccc2)N=3)cc1 (configuration not stated),4,nt,nt,nt,nt,nt
CCCCc1noc2c1C(=NO)CC(c1ccccc1)C2 (configuration not stated),3,nt,nt,nt,nt,nt
O=C1/C(=C\c2cccnc2)Sc2ccccc21,3,3,-3,53*,2,-6
Nc1nonc1-n1nnc(C(=O)NN=Cc2ccncc2)c1-c1ccccc1,8,nt,nt,nt,nt,nt
CCOc1cccc(C(=O)Nc2ccncc2)c1,3,11,-1,37,-1,-18
CCc1nonc1NC(=O)c1oc2ccc(F)cc2c1C,1,19,-7,61*,-7,-7
CCOc1ccc(C2C=C(c3ccc(F)cc3)Nc3ncnn32)cc1 (configuration not stated),-27,-18,-2,63*,2,-2
O=C1CCCC(=NNC(=O)NC2CCCCC2)C1,2,nt,nt,nt,nt,nt
Cc1ccc2oc(-c3cccc(NC(=O)C4CCCO4)c3)nc2c1 (configuration not stated),-14,-15,-4,72*,-3,-4
CCn1cc(Br)c(C(=O)Nc2nccs2)n1,-1,1,-5,57*,-1,29
O=C(NN=Cc1cn(-c2cccs2)nc1-c1ccccc1)c1ccccc1Br,3,nt,nt,nt,nt,nt
O=C1C2C3C=CC(C3)C2C(=O)N1N=Cc1cn(Cc2ccccc2)c2ccccc12 (configuration not stated),6,nt,nt,nt,nt,nt
O=C1NC(Cc2ccccc2)C(=O)Nc2ccc(Br)cc21 (configuration not stated),2,7,-5,-2,-2,15
N/C(=N\OC(=O)c1ccc(Cl)cc1)c1ccccn1,2,-13,2,-15,3,0
O=c1oc(-c2ccc(O)c(O)c2)cc2cccc(O)c12,-53,nt,-5,22,1,-3
CCCC(C(=O)O)N1C(=O)/C(=C/c2cccn2C)SC1=S (configuration not stated),22*,nt,nt,3,nt,7
Cc1ccc2nc(NNC(=O)c3ccc4c(c3)OCCO4)sc2c1,7,-1,-12,48*,-4,0
Cn1ncc(Br)c1C(=O)Nc1cccc(C(F)(F)F)c1,5,10,-1,71*,3,-5
C/C(=N\Nc1ccc(F)cc1F)c1ccc(F)cc1,nt,-5,-3,60*,-1,nt
COc1ccccc1NC(=O)OC(C)c1ccc(Cl)cc1 (configuration not stated),1,-12,6,75*,3,26
c1ccc(CSc2ccc(-c3ccc4c(c3)OCO4)nn2)cc1,2,-18,-6,74*,-4,8
O=C(NCc1nnc2c(C(F)(F)F)cc(Cl)cn12)c1ccc2c(c1)OCO2,4,2,4,52*,1,-2
COc1ccc(OC)c(NC(=O)c2cnc3n(c2=O)CCS3)c1,7,-6,-4,50*,0,-2
O=C(NC(=S)Nc1ccccc1N1CCCC1)c1cccs1,6,9,2,51*,-8,8
O=C(NN=Cc1cc(Cl)ccc1O)c1ccc(S(=O)(=O)N2CCCCC2)cc1,2,nt,nt,nt,nt,nt
Cn1c(N)c(C(=O)N/N=C/c2ccccc2)sc1=S,nt,7,-2,101*,-1,7

# Bioassay records from PubChem.
